Bioassay records (PubChem)
Shown are actives, neighbours in structure and some others; about 1.5% of the full set was active somewhere.
VLA-4 inh: inhibition in human VLA-4 binding assay, primary screen, VLA-4 allosteric modulator project, MLPCN library, flow cytometry, VLA-4 expressing cells | ligand binding flow cytometry | inhibition, % (about 7 µM as worked out from the volumes in the protocol) | Integrin alpha-4 (Homo sapiens), P13612 | actives 0.2% (n = 330,000); in the data active = inhibition above about 50%
Myeloid diff MLP: induction of myeloid progenitor differentiation, primary screen, cell-based, flow cytometry, MLPCN library; ER-HoxA9 myeloid progenitors, lysozyme-GFP differentiation; calls only at 10 µM; actives 1% (n = 360,000);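 active = normalized GFP-positive differentiation at or above the plate's own cutoff, the solvent-only control mean plus 3 SD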;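 also: cells exposed to compound for four days before flow analysis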
SENP1 inh: human SENP1 catalytic domain inhibitors, primary screen, biochemical, FRET, uHTS; recombinant SENP1 catalytic domain, CyPet-SUMO1-YPet FRET cleavage; actives 0.21% (n = 360,000); Sentrin-specific protease 1 (Homo sapiens), Q9P0U3; AID 624204, 2012; inhibition, % at 10 µM;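 active = inhibition at least 30% at 10 µM, raw YFP signal under a set limit, fluorescence ratio 0.5 to 1.5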;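 also: 0% = enzyme with DMSO and 100% = no enzyme wells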
Target sequence (Q9P0U3 419-644 limits assumed): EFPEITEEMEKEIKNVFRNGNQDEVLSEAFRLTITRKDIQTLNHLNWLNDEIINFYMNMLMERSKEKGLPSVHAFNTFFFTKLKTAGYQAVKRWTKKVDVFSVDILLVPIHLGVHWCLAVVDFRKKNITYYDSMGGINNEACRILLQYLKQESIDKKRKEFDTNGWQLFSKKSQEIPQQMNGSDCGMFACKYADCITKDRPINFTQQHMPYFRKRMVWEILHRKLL
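Test system: recombinant human SENP1 catalytic domain, His6-tagged / Medium: pH 8 Tris buffer with EDTA, NaCl, BME, BSA, NP40, catalase / Also added: SUMO1 FRET substrate flanked by Cypet and Ypet, 25 nM / Times: 50 min reaction at room temperature / Signal: FRET, CFP and YFP emission / Control set: no-enzyme low control and enzyme-plus-DMSO high control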
Platelet DG rel: inhibitors of platelet dense granule secretion, primary screen, cell-based, MLPCN, human platelets. human platelet-rich plasma, SFLLRN dense granule ATP release, luminescence. inhibition, %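 (compounds screened at 7.5 µM in platelet-rich plasma)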. actives 0.22% (n = 300,000). AID 1663, 2009;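 active = mean replicate score, as percent of positive control, at or above 50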
Active calls of the source: *; i = inactive; . = not tested or not shown; + = active, no number.

SMILES	VLA-4 inh	Myeloid diff MLP	SENP1 inh	Platelet DG rel
Clc1ccc(N=c2ssnc2Cl)nc1	34	i	32*	5
CC(=O)c1cccc(OCC(=O)N(Cc2ccco2)c2c(N)n(Cc3ccccc3)c(=O)[nH]c2=O)c1	12	+	-4	.
CCc1ccc(/C=C/C(=O)C2C(=O)c3ccccc3C2=O)cc1	22	+	7	9
Cc1cc(C)nc(-n2nc(C)cc2NC(=O)CN2CCc3ccccc3C2)n1	-3	+	-9	-1
Cc1ccc(NS(=O)(=O)c2ccc(C(=O)N3CCN(S(=O)(=O)c4ccccc4)CC3)cc2)cc1	6	i	-2	-4
CCCNc1c(F)c(F)c2c(C)c3ccccc3nc2c1F	-122	+	10	-18
Cc1cccn2c(=O)c(/C=C(\C#N)C(=O)NCc3ccco3)c(N3CCCCCC3)nc12	-4	i	-127	-20
CC1CC2(CCCCC2)Nc2ccc3ccccc3c21 (stereo not given)	-4	+	-70	8
CCc1nnc(NC(=O)CSc2nc3cc(OC)c(OC)cc3cc2C)s1	4	i	-1	0
COc1ccc(N=CC2=C(O)c3ccccc3C2=O)c(OC)c1	13	i	6	51*
Cc1ccc(OCC(=O)N/N=C/c2ccccc2)c([N+](=O)[O-])c1	.	i	4	2
CSc1nc(N)n2nc(-c3ccc(Cl)cc3)cc2n1	21	i	1	67*
CN(C)c1ccc(-c2ccnc3c2CC(C)(C(=O)NCc2ccncc2)O3)cc1 (stereo not given)	.	i	-1	.
O=C1CS/C(=C/C(=O)c2ccccc2)N1	8	i	3	3
COc1ccc(OC)c(N(C(=O)c2ccco2)C(C(=O)NC2CCCC2)c2ccc(N3CCOCC3)cc2)c1 (stereo not given)	-3	i	1	8
CCOCCCN(C)C1CCN(C(=O)c2oc3ccccc3c2NC(=O)c2cccc([N+](=O)[O-])c2)CC1	5	i	1	13
Cn1c(=O)c2c(nc(NCCc3ccccc3)n2Cc2ccc(F)cc2)n(C)c1=O	38	i	1	17
CCOc1ccc(C(=O)NCC(=O)NCC2CCCCC2)cc1OCC	30	i	1	3
Cc1ccc2oc(=O)n(CCOc3ccccc3C)c2c1	7	i	3	-2
CCOC(=O)c1c(C)[nH]c(C(=O)COC(=O)c2[nH]c(C)c(C(C)=O)c2C)c1C	-20	+	1	4
CCCSc1ccc2nc(-c3ccccc3)cn2c1	5	i	3	75*
O=C(c1ccco1)N(CCC(c1ccccc1)c1ccco1)Cc1ccc(F)cc1 (stereo not given)	11	+	-2	1
CN(Cc1c(F)cccc1Cl)C(=O)c1ccc(NC(=O)CC2SC(N3CCCC3)=NC2=O)cc1 (stereo not given)	1	i	0	5
Cc1cc(C)c2cc3c(N)c(C(=O)N4CCOCC4)sc3nc2c1	-7	i	-6	0
Cc1ccc(S(=O)(=O)N(CC(=O)NCCC2=CCCCC2)Cc2ccccc2)cc1	8	+	2	-1
SMILES	VLA-4 inh	Myeloid diff MLP	SENP1 inh	Platelet DG rel
CCN(CC)C(=O)COc1coc(CN2CCN(c3ccccc3)CC2)cc1=O	-3	i	1	-5
NNC(=O)c1oc2nc(-c3cccs3)cc(-c3ccco3)c2c1N	-60	+	-23	8
N=c1oc2c3c4c(cc2cc1C(=O)Nc1ccccc1)CCCN4CCC3	i	+	-25	6
Cc1cc(C)nc(SCc2nnc(SCC(=O)Nc3nccs3)n2Cc2ccco2)n1	-4	i	-4	2
COc1ccc(NC(=O)C2C3C=CC4(O3)C2C(=O)N(CCCN2CCCC(C)C2)C4C(=O)NC2CCCCC2)cc1 (stereo not given)	-8	i	-5	-2
CC(C)c1cc(=O)oc2c3c4c(cc12)CCCN4CCC3	-134	i	-18	-7
CC1N(C)c2cc(NC(=O)c3cccs3)c(P(=O)(Nc3ccc([N+](=O)[O-])cc3)N3CCOCC3)cc2C1(C)C (stereo not given)	19	i	2	0
CCOC(=O)N1CCN(C(=O)CCN2C(=O)/C(=C\c3ccc(OC)c(OC)c3)SC2=S)CC1	.	i	-26	.
CN(C(=O)c1ccc2c(=O)n3c(nc2c1)CCCCC3)c1cccc(Cl)c1	-7	i	-1	5
Fc1ccc(N2CCN(C3=Nc4cccc5cccc3c45)CC2)cc1	-13	i	90*	6
CCN(CC(=O)Nc1ccccc1C(F)(F)F)C(=O)c1ccc2c(=O)n3c(nc2c1)CCC3	-43	+	3	.
